Assay results taken from PMC8504815 (Clinical and Translational Science, 2021).
“Also recorded” adds a separate entry of the source.

Key:
[1] = Blood pharmacokinetics, single ascending dose; assay type: in vivo, human
Outline: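 Ten cohorts of 8 healthy adults aged 18–65 were randomized 3:1 to one fasted oral dose (0.5–600 mg) or placebo, double-blind. Blood was taken predose and at protocol timepoints up to day 8, and drug was measured by validated LC-MS/MS. Dose proportionality used regression of log Cmax and AUC on log dose, giving the slope with 90% CI.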

[2] = Blood pharmacokinetics, multiple ascending dose; assay type: in vivo, human; settings: for CLss/F: apparent total body clearance from blood at steady state; for CLss/F / AUC(0-t) / Cmax: mean (SD); for half-life: terminal half-life; for half-life / Tmax: median (minimum-maximum)
Outline: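 Fasted healthy subjects with asymptomatic atopic diathesis were randomized 3:1 to oral drug or placebo, q.d. or b.i.d., through day 12. Blood was sampled predose and to 24 h on day 1 (b.i.d. to 12 h), then at trough and 2 h postdose. Urine was also collected. Assay was LC-MS/MS. Log Cmax/AUC was regressed on log dose (slope, 90% CI).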

Food effect = assay type: in vivo, human; settings: for MRT: mean (SD)
BTK = BTK (Homo sapiens, UniProt Q06187); assay: BTK occupancy in blood; assay type: in vivo
Sequence of BTK (Q06187 whole entry): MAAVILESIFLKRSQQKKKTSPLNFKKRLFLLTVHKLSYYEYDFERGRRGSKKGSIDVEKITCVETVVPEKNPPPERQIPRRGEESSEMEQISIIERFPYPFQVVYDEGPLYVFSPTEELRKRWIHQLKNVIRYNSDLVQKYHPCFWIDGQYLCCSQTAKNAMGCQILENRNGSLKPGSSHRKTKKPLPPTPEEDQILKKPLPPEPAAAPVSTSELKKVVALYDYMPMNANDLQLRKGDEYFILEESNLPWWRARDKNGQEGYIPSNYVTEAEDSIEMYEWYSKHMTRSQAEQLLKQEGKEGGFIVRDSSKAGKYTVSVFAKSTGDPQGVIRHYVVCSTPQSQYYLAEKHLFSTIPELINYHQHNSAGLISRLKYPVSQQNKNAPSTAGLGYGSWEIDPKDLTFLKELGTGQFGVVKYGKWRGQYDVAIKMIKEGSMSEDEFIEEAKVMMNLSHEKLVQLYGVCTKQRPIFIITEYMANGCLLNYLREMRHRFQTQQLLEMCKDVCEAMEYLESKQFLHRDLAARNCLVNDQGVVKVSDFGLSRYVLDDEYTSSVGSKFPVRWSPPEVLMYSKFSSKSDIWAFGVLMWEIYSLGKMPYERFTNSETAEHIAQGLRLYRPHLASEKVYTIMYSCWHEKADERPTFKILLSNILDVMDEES

basophils [3] = assay: Basophil activation; assay type: in vivo, human; settings: for trough inhibition of CD203c: day 12; for inhibition of CD203c+ basophils, peak: 8 h on day 1
Outline: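 Heparinized whole blood was drawn at set timepoints from MAD subjects (healthy, asymptomatic atopic diathesis; oral q.d. or b.i.d.). It was stimulated ex vivo with anti-IgE for 25 minutes at 37°C/5% CO₂. CD63+ and CD203c+ basophils were counted as a percentage by flow cytometry and expressed as % inhibition versus baseline. Subjects with baseline CD63+ stimulation below 10% were excluded.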

skin prick test wheal = assay: Skin prick test; assay type: in vivo, human; settings: MAD
Outline: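 MAD subjects with atopic diathesis had skin prick tests to known allergens from 7 undiluted allergens (pollens, house dust mite, cat and horse dander). Tests were done at day −1, day 1 predose/2/8 h, day 2 predose and day 12 predose/8/24/96 h. Wheal diameter was the mean of the longest and perpendicular diameters. The predose average (day −1 and day 1) was compared with the average of all 7 postdose tests.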

Safety and tolerability = assay type: in vivo, human; settings: for dose-limiting toxicity: up to highest dose tested
[4] = statement in discussion, no value or reference printed; cited from earlier work
basophils [5] = settings: doses >=200 mg; not sustained beyond; cited from earlier work
[6] = human, whole blood, oral, 100 mg, MAD 100 mg b.i.d., Day 1
[7] = human, whole blood, oral, 100 mg, MAD 100 mg b.i.d., Day 12
[8] = human, whole blood, oral, 200 mg, MAD 200 mg b.i.d., Day 12
[9] = human, whole blood, oral, 600 mg, MAD 600 mg q.d., Day 1

C=CC(=O)N(C)CCOc1c(N)ncnc1-c1cc(F)cc(NC(=O)c2ccc(C3CC3)cc2F)c1C [Remibrutinib]
dose proportionality of Cmax, AUCinf, AUClast over the full dose range ([1]; SAD cohorts): not demonstrated | half-life ([1]; human, whole blood, oral): 1 to 2 h | Tmax ([1]; human, whole blood, po): 0.5 to 1.25 h | CLss/F ([2]; MAD 100 mg b.i.d., Day 12): 255 (153) L/h | CLss/F ([2]; MAD 100 mg q.d., Day 12): 198 (88.7) L/h | CLss/F ([2]; MAD 200 mg b.i.d., Day 12): 267 (126) L/h | CLss/F ([2]; MAD 400 mg q.d., Day 12): 366 (150) L/h | CLss/F ([2]; MAD 600 mg q.d., Day 12): 521 (131) L/h | dose proportional increases of Cmax and AUC over the full dose range ([2]; MAD cohorts): not observed | time to steady-state ([2]; MAD cohorts): third day of dosing | direct renal excretion, contribution to total apparent blood clearance ([2]; across doses in all MAD cohorts, urine): ~ 1% | AUC(0-t) ([2]; human, whole blood, oral, 100 mg, AUC0–12 h, MAD 100 mg b.i.d., Day 12): 496 ng·h/mL | AUC(0-t) ([2]; human, whole blood, oral, 100 mg, AUC0–24 h, MAD 100 mg q.d., Day 12): 485 ng·h/mL | AUC(0-t) ([2]; human, whole blood, oral, 100 mg, AUClast, MAD 100 mg b.i.d., Day 12): 518 ng·h/mL | Cmax [2, 6]: 180 ng/mL | Cmax [2, 7]: 306 ng/mL | half-life ([2]; human, whole blood, oral, 100 mg, T1/2, MAD 100 mg b.i.d., Day 12): 2.84 h | Tmax [2, 6]: 1.5 h | Tmax [2, 7]: 0.775 h | AUC(0-t) ([2]; human, whole blood, oral, 200 mg, AUC0–12 h, MAD 200 mg b.i.d., Day 1): 464 ng·h/mL | AUC(0-t) ([2]; human, whole blood, oral, 200 mg, AUC0–12 h, MAD 200 mg b.i.d., Day 12): 890 ng·h/mL | AUC(0-t) ([2]; human, whole blood, oral, 200 mg, AUClast, MAD 200 mg b.i.d., Day 1): 464 ng·h/mL | Cmax ([2]; human, whole blood, oral, 200 mg, MAD 200 mg b.i.d., Day 1): 236 ng/mL | Cmax [2, 8]: 347 ng/mL | half-life ([2]; human, whole blood, oral, 200 mg, T1/2, MAD 200 mg b.i.d., Day 12): 12.4 h | Tmax [2, 8]: 0.992 h | AUC(0-t) ([2]; human, whole blood, oral, 400 mg, AUC0–24 h, MAD 400 mg q.d., Day 1): 977 ng·h/mL | AUC(0-t) ([2]; human, whole blood, oral, 600 mg, AUC0–24 h, MAD 600 mg q.d., Day 1): 1080 ng·h/mL | AUC(0-t) ([2]; human, whole blood, oral, 600 mg, AUC0–24 h, MAD 600 mg q.d., Day 12): 1230 ng·h/mL | Cmax [2, 9]: 550 ng/mL | Tmax [2, 9]: 0.75 h | MRT ([2]; human, whole blood, oral, mean residence time (MRT), multiple doses (q.d. and b.i.d.), overall statement): < 3 h | mean residence time (MRT) ([2]; multiple doses (q.d. and b.i.d.), overall statement): ~ 3 h | number of doses to steady state ([2]; overall statement in discussion): less than 5 doses | accumulation with multiple doses ([2]; q.d. and b.i.d. dosing): no pronounced accumulation; also recorded: no marked accumulation | Delay of median Tmax, fed vs fasted (Food effect; 60 mg single dose, standardized high-fat breakfast): ~ 2 h | Cmax geometric mean ratio (fed vs fasted) (Food effect; 60 mg single dose, 90% CI 0.638-1.01): 0.801 | AUClast geometric mean ratio (fed vs fasted) (Food effect; 60 mg single dose, 90% CI 1.14-1.47): 1.30 | effect of food intake on exposure (Food effect; 60 mg, fed vs fasted): no clinically relevant effect | MRT (Food effect; human, whole blood, oral, 60 mg, 60 mg single dose, Fasted): 2.29 ± 0.72 h | MRT (Food effect; human, whole blood, oral, 60 mg, 60 mg single dose, Fed): 4.17 ± 1.2 h | Tmax (Food effect; human, whole blood, oral, 60 mg, Tmax, 60 mg single dose, Fed, median (min-max)): 2.78 h | BTK occupancy in blood (BTK; MAD, doses >=50 mg, over the measured dosing period, complete = >95%): maintained complete BTK occupancy | BTK occupancy in blood (BTK; SAD, lowest dose of 0.5 mg): no BTK occupancy | lowest dose showing both complete BTK occupancy and almost complete basophil inhibition (BTK; single dose): 30 mg | trough level inhibition of CD63 (basophils [3]; MAD 10 mg q.d., last day of dosing): 80% | trough inhibition of CD203c (basophils [3]; MAD 100 mg b.i.d.): 63% | inhibition of CD203c+ basophils, peak (basophils [3]; MAD 200 mg b.i.d.): 81.8% | trough inhibition of CD203c (basophils [3]; MAD 200 mg b.i.d.): 67% | inhibition of CD203c+ basophils, peak (basophils [3]; MAD 400 mg q.d.): 84% | inhibition of blood basophil activation (CD63 expression) (basophils [3]; MAD daily dose >=50 mg, day 1-12 incl. day 12 predose): Near complete; also recorded: Full inhibition | basophil inhibition (CD63 expression) (basophils [3]; SAD 60 mg, after 24 h): ~90% | inhibition of CD203c basophil activation marker (basophils [3]; SAD 200 mg cohort, at 8 h): up to 79.4% | basophil inhibition (CD63 expression) (basophils [3]; SAD, doses >=100 mg): almost complete inhibition | skin prick test (SPT) inhibition (skin prick test wheal; day 12 predose, >=100 mg q.d.): Near complete | average decrease in wheal size (SPT) (skin prick test wheal; doses >=100 mg q.d., across all tests, subjects with atopic diathesis): ~ 3 mm | hematomas (Safety and tolerability; 100 mg MAD cohort, after trauma / vessel puncture, resolved spontaneously): two hematomas | self-limiting epistaxis (Safety and tolerability; 600 mg MAD group, both had history of repeated epistaxis): Two subjects | headache (most common AE) (Safety and tolerability; FE cohort, 2/12): 16.7% | Subjects with at least 1 AE (Safety and tolerability; FE cohort, 7 of 12 subjects): 58.3% | incidence of AEs (Safety and tolerability; FE cohort, fasted condition): 16.7% | incidence of AEs (Safety and tolerability; FE cohort, fed condition): 50% | AE severity: Mild (Safety and tolerability; Food effect cohort, N = 12): 7 (58.3) n (%) | AE severity: Moderate (Safety and tolerability; Food effect cohort, N = 12): 1 (8.3) n (%) | Headache (Safety and tolerability; Food effect cohort, N = 12): 2 (16.7) n (%) | Nasopharyngitis (Safety and tolerability; Food effect cohort, N = 12): 1 (8.3) n (%) | Study drug-related AEs (Safety and tolerability; Food effect cohort, N = 12): 3 (25.0) n (%) | Subjects with at least 1 AE (Safety and tolerability; Food effect cohort, N = 12): 7 (58.3) n (%) | subjects with AEs suspected to be related to the study drug (Safety and tolerability; MAD cohorts, 5/48): 10.4% | incidence of AEs (subjects with at least 1 AE) (Safety and tolerability; MAD cohorts, 24 subjects on remibrutinib): 50.0% | AE severity: Mild (Safety and tolerability; MAD cohorts, all doses, N = 48): 22 (45.8) n (%) | AE severity: Moderate (Safety and tolerability; MAD cohorts, all doses, N = 48): 5 (10.4) n (%) | AE severity: Severe (Safety and tolerability; MAD cohorts, all doses, N = 48): 1 (2.1) n (%) | Headache (Safety and tolerability; MAD cohorts, all doses, N = 48): 5 (10.4) n (%) | Nasopharyngitis (Safety and tolerability; MAD cohorts, all doses, N = 48): 3 (6.3) n (%) | Study drug-related AEs (Safety and tolerability; MAD cohorts, all doses, N = 48): 5 (10.4) n (%) | Subjects with at least 1 AE (Safety and tolerability; MAD cohorts, all doses, N = 48): 24 (50.0) n (%) | Toothache (Safety and tolerability; MAD cohorts, all doses, N = 48): 1 (2.1) n (%) | AEs reported (Safety and tolerability; SAD 100 and 200 mg cohorts): No AEs | Subjects with at least 1 AE (Safety and tolerability; SAD cohorts, 17 subjects on remibrutinib): 28.3% | AE severity: Mild (Safety and tolerability; SAD cohorts, all doses, N = 60): 16 (26.7) n (%) | AE severity: Moderate (Safety and tolerability; SAD cohorts, all doses, N = 60): 1 (1.7) n (%) | Headache (Safety and tolerability; SAD cohorts, all doses, N = 60): 6 (10.0) n (%) | Nasopharyngitis (Safety and tolerability; SAD cohorts, all doses, N = 60): 4 (6.7) n (%) | Study drug-related AEs (Safety and tolerability; SAD cohorts, all doses, N = 60): 7 (11.7) n (%) | Subjects with at least 1 AE (Safety and tolerability; SAD cohorts, all doses, N = 60): 17 (28.3) n (%) | subjects with AEs suspected to be related to the study drug (Safety and tolerability; SAD cohorts, all on remibrutinib, of 80 subjects): 7 subjects | changes in hematology, biochemistry, urinalysis parameters (vital signs, ECG) (Safety and tolerability; all cohorts): No clinically significant changes | dose-limiting toxicity (Safety and tolerability; all doses): without any dose‐limiting toxicity | dose-limiting toxicity (Safety and tolerability; all doses, listed as remibrutinib): No dose‐limiting toxicity | tolerability (Safety and tolerability; all evaluated doses, up to 600 mg oral): well‐tolerated | SAEs or deaths (Safety and tolerability; any cohort, overall summary): No SAEs or deaths | risk of bleeding (Safety and tolerability; any dose, bruising log and coagulation testing): no increased risk of bleeding | solubility [4]: low solubility

C[C@H]1CN(C2COC2)CCN1c1ccc(Nc2cc(-c3ccnc(N4CCn5c(cc6c5CC(C)(C)C6)C4=O)c3CO)cn(C)c2=O)nc1 [fenebrutinib]
duration of more than 90% CD63 inhibition (basophils [5]): ≤ 8 h
